Experimental data of several laboratories.
Lines come from different studies, so protocols differ.
Target: Serine/threonine-protein kinase pim-1 (PIM1, Homo sapiens, UniProt P11309)

| Compound | test | conditions | remaining binding |
| --- | --- | --- | --- |
| O=C(c1ccc(Nc2ncc(Cl)c(-c3ccc(Cl)s3)n2)cc1)N1CCC(N2CCCC2)CC1 | binding, competition with immobilised ligand | 1 µM | 87% |
| CN(C)c1nccc(-c2cnn3ncccc23)n1 | binding | 1 µM | 81% |
| Nc1cnc(N2CCc3cc(S(=O)(=O)Nc4c(F)cc(Cl)cc4F)cc(N4CCCC4=O)c32)nc1 | cell-free assay, competition with immobilised ligand | 1 µM | 88% |
| Nc1ncc2c(n1)-c1c([nH]c3ccc(C#CC4CC4)cc13)CCCC2 | binding, competition with immobilised ligand | 1 µM | 73% |
| CN(C)c1ncc(F)c(-c2cnn3ncccc23)n1 | binding | 1 µM | 82% |
| O=C(c1ccc(Nc2nccc(-c3cc4ccccc4s3)n2)cc1)N1CCC(N2CCCC2)CC1 | binding, competition with immobilised ligand | 1 µM | 75% |
| CCN1CCN(Cc2ccc(C(=O)Nc3ccc(C)c(Oc4ccc5c(c4)CC(=O)N5)c3)cc2C(F)(F)F)CC1 | binding, competition with immobilised ligand | 1 µM | 100% |
| Cc1cc(NC(=O)c2cccc(S(F)(F)(F)(F)F)c2)cc(-n2ccn3nc(-c4cccnc4)cc23)c1 | cell-free assay, competition with immobilised ligand | 1 µM | 95.6% |
| c1cnn2ncc(-c3ccnc(N4CCC45COC5)n3)c2c1 | binding | 1 µM | 71% |
| Cc1cc(-n2nc(Cc3cc(F)cc(C(F)(F)F)c3)nc2C)ccc1C(N)=O | cell-free assay, competition with immobilised ligand | 1 µM | 100% |
| C[C@@H]1CCN(c2nccc(-c3cnn4ncccc34)n2)C1 | binding | 1 µM | 84% |
| CNC(=O)[C@@H]1CC[C@@H](n2c(-c3ccc4cnccc4c3)nc3ccc(C(=O)NCc4cccc(C(N)=O)c4)cc32)C1 | binding, competition with immobilised ligand | 1 µM | 100% |
| N[C@H]1CCN(c2nccc(-c3cnn4ncccc34)n2)C1 | binding | 1 µM | 99% |
| FC(F)(F)c1ccc2c(c1)nc(-c1cccnc1)n2C1CC1 | cell-free assay, competition with immobilised ligand | 1 µM | 94% |
| O=C(NCCCN1CCOCC1)c1ccc(Nc2nccc(-c3cc4ccccc4s3)n2)cc1 | binding, competition with immobilised ligand | 1 µM | 85% |
| O=C(O)c1cc(-c2ccc(C3CCNCC3)cc2)c2ccc(-c3ccc(C(F)(F)F)cc3)cc2c1 | cell-free assay, competition with immobilised ligand | 1 µM | 100% |
| FC(F)(F)Oc1cccc(-c2cnc3ccc(-c4ccncc4)nn23)c1 | cell-free assay, competition with immobilised ligand | 5 µM | 23% |
| CC(=O)C1=C(C)N(c2cccc(C(F)(F)F)c2)C(=O)N[C@@H]1c1ccc(C#N)nc1 | cell-free assay, competition with immobilised ligand | 1 µM | 100% |
| CN(C)c1nccc(-c2cnc3ncccn23)n1 | binding | 1 µM | 82% |
| C[C@@H]1CN(c2ccc3ncc(-c4ccc5[nH]nc(C6CC6)c5c4)n3n2)C[C@H](C)O1 | binding, competition with immobilised ligand | 0.5 µM | 19% |
| Cc1cc(C)c(-n2ccn3nc(-c4cccnc4)cc23)cc1NC(=O)c1cc(C#N)cc(S(F)(F)(F)(F)F)c1 | cell-free assay, competition with immobilised ligand | 0.1 µM | 92% |
| c1cncc(-c2cccc(Nc3nccc(NC4CCCCC4)n3)c2)c1 | binding, competition with immobilised ligand | 10 µM | 42% |
| O=C(Nc1c[nH]nc1C(=O)NC1CCNCC1)c1cc(F)cc(F)c1 | binding, competition with immobilised ligand | 1 µM | 100% |
| CNC(=O)c1ccc(Nc2ncc(C(F)(F)F)c(NCc3nccnc3N(C)S(C)(=O)=O)n2)cc1 | cell-free assay, competition with immobilised ligand | 0.1 µM | 93% |
| CN(CCCC(F)(F)F)c1nccc(-c2cnn3ncccc23)n1 | binding | 1 µM | 98% |
